According to paper PMC5237703 (Acta Pharmaceutica Sinica. B, 2016):
Where two headings read alike, the source gives them in different places.

How the values were obtained:
MCF-7 (breast cancer) = assay: MTT cytotoxicity assay, MCF-7; type: cell-based, human; settings: read-out: IC50 Breast MCF-7
How it was run: (§1)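 Media: EMEM for MCF-7, McCoy's 5a for SaOS-2, RPMI-1640 for K562, each with NaHCO3, sodium pyruvate, 10% fetal calf serum and 1% penicillin/streptomycin. Culture at 37 °C, humidified 5% CO2. Seeded 5×10^3 cells/well and exposed to graded test compound for 72 h. MTT for 4 h, DMSO solubilisation, A570. IC50 from percent survival; mean ± SD, 2–3 experiments in triplicate.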

[1] = test system: breast carcinoma cell line MDA-MB-231; assay: MTT cytotoxicity assay, MDA-MB-231; type: cell-based; settings: read-out: IC50 Breast MDAMB-231
How it was run: (§2)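 Cells grown as adherent monolayers in DMEM with 10% FBS at 37 °C under humidified 5% CO2. Cells were trypsin-harvested and seeded at 5×10^3 per well, then graded concentrations of test compound were added for 72 h. MTT (4 mg/mL solution) was added for 4 h, formazan dissolved in DMSO and A570 read. IC50 derived from percent survival; mean ± SD, 2–3 experiments in triplicate.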

[2] = test system: breast carcinoma cell line MDA-MB-468; assay: MTT cytotoxicity assay, MDA-MB-468; type: cell-based; settings: read-out: IC50 Breast MDAMB-468
How it was run: as §2

[3] = test system: prostatic cancer cell line DU-145; assay: MTT cytotoxicity assay, DU-145; type: cell-based; settings: read-out: IC50 Prostate DU-145
How it was run: as §2

[4] = test system: pancreatic cancer cell line PANC-1; assay: MTT cytotoxicity assay, PANC-1; type: cell-based; settings: read-out: IC50 Pancreas PANC-1
How it was run: as §2

[5] = test system: K562 (myelogenous leukemia); assay: MTT cytotoxicity assay, K562; type: cell-based, human; settings: read-out: IC50 Blood K562
How it was run: as §1

SaOS-2 (osteosarcoma) = assay: MTT cytotoxicity assay, SaOS-2; type: cell-based, human; settings: read-out: IC50 Bone SaoS2
How it was run: as §1

[6] = test system: colon carcinoma cell line HCT-15; assay: MTT cytotoxicity assay, HCT-15; type: cell-based; settings: read-out: IC50 Colon HCT15
How it was run: as §2

[7] = test system: Lung cancer cell line A549; assay: MTT cytotoxicity assay, A549; type: cell-based
[8] = test system: human embryonic kidney cells HEK293; assay: MTT cytotoxicity assay, HEK293; type: cell-based; settings: read-out: IC50 Normal HEK293
How it was run: as §2

COX-1 = biological target: T1, COX-1 (Ovis aries, UniProt P05979); assay: COX-1 inhibition, chromogenic TMPD oxidation assay; type: biochemical, Ram
T1 sequence (P05979 25-600): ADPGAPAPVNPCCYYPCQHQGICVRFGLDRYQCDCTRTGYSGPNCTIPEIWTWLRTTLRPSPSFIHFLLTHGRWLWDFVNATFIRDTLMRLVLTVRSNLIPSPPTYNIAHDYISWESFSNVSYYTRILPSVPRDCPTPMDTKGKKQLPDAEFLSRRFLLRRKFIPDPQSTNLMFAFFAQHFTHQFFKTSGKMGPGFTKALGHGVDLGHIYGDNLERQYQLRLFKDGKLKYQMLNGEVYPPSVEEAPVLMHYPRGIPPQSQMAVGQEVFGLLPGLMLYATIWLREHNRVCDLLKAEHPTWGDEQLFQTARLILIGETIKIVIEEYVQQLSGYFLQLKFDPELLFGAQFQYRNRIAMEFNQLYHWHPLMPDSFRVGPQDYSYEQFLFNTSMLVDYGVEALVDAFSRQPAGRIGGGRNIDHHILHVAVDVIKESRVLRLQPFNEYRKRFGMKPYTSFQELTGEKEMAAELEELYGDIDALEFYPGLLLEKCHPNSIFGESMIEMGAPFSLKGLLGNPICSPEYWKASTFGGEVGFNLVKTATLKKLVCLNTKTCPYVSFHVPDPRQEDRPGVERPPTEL

Recombinant human COX-2 = biological target: T2, Recombinant human COX-2 (Homo sapiens, UniProt P35354); assay: biochemical; type: biochemical; settings: for Selectivity ratio COX-2/COX-1: ratio of IC50 COX-2 to IC50 COX-1; for IC50: TMPD oxidation at 603 nm
T2 sequence (P35354 18-604): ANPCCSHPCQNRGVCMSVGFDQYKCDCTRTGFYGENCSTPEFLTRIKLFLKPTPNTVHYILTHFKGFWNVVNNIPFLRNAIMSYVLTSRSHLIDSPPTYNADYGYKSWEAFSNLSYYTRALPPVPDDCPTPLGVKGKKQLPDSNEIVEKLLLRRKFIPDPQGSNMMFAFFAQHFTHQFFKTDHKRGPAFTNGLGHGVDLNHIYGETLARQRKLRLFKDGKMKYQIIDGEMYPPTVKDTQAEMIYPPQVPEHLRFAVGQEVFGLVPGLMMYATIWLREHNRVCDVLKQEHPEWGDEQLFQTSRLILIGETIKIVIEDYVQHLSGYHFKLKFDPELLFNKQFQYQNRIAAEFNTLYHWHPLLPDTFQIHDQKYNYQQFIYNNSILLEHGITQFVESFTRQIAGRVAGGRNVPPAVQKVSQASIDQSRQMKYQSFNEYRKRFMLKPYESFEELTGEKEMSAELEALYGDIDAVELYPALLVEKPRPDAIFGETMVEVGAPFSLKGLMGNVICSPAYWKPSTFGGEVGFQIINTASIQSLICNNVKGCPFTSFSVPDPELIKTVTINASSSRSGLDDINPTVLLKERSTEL

mouse fibroblast KB-31 = assay: MTT cytotoxicity assay, KB-31; type: cell-based; settings: KB 3-1, 72 h, read-out: IC50 Mouse fibroblast KB-31
How it was run: as §2

[9] = MTT, 72 h incubation, non-cancerous cell line
[10] = read-out: IC50 COX-1, COX-1 from Ram seminal vesicles, TMPD oxidation at 603 nm
[11] = read-out: IC50 COX-2, recombinant human COX-2
[12] = Homo sapiens, A549, read-out: IC50 Lung A549
[13] = IC50 COX-2, recombinant human COX-2

Selectivity ratio COX-2/COX-1 (Recombinant human COX-2) | IC50 (COX-1) [µM] | IC50 (Recombinant human COX-2; [13]) [µM] | Compound | IC50 (MCF-7 (breast cancer); MTT, 72 h incubation) [µM] | IC50 ([1]; MTT, 72 h incubation) [µM] | IC50 ([2]; MTT, 72 h incubation) [µM] | IC50 ([3]; MTT, 72 h incubation) [µM] | IC50 ([4]; MTT, 72 h incubation) [µM] | IC50 ([5]; MTT, 72 h incubation) [µM] | IC50 (MCF-7 (breast cancer); Homo sapiens, MCF7, 72 h) [µM] | IC50 ([1]; Homo sapiens, MDA-MB-231, 72 h) [µM] | IC50 ([2]; Homo sapiens, MDA-MB-468, 72 h) [µM] | IC50 ([3]; Homo sapiens, DU-145, 72 h) [µM] | IC50 ([4]; Homo sapiens, PANC-1, 72 h) [µM] | IC50 ([5]; Homo sapiens, K562, 72 h) [µM] | IC50 (SaOS-2 (osteosarcoma); Homo sapiens, SAOS-2, 72 h) [µM] | IC50 ([6]; Homo sapiens, HCT-15, 72 h) [µM] | IC50 [7, 12] [µM] | IC50 ([8]; Homo sapiens, HEK293, 72 h) [µM] | IC50 (mouse fibroblast KB-31) [µM] | other results
16.58 | – | – | 5-(3-(4-Fluorophenyl)-3H-imidazo[4,5-b]pyridin-2-yl)-2-methoxyphenol [Compound 3e] | 60 | > 100 | 78.8 | > 100 | > 100 | 53 | – | – | – | – | – | – | – | – | – | – | – | IC50 (SaOS-2 (osteosarcoma); MTT, 72 h incubation): 62.5 µM; IC50 ([6]; MTT, 72 h incubation): > 100 µM; IC50 ([7]; read-out: IC50 Lung A549, MTT): > 100 µM; IC50 [8, 9]: > 100 µM; IC50 (COX-1; [10]): 16.8 ± 0.1 µM; IC50 (Recombinant human COX-2; [11]): 279 ± 7.2 µM
0.42 | 21.8 ± 1.1 | 9.2 ± 0.02 | FC(F)(F)c1cccc(-c2nc3cccnc3n2-c2ccc(Cl)cc2)c1 [Compound 3f, 3-(4-Chlorophenyl)-2-(3-(trifluoromethyl)phenyl)-3H-imidazo[4,5-b]pyridine] | – | – | – | – | – | – | 49.9 | > 100 | > 100 | > 100 | > 100 | 43 | 53.5 | > 100 | > 100 | > 100 | > 100 | selectivity for COX-2 over COX-1 (Recombinant human COX-2; from IC50 values against COX-2 and COX-1): 2 fold
3.59 | 10 ± 0.01 | 35.9 ± 2 | Oc1cccc(-c2nc3cccnc3n2-c2ccc(F)cc2)c1 [Compound 3a, 3-(3-(4-Fluorophenyl)-3H-imidazo[4,5-b]pyridin-2-yl)phenol] | – | – | – | – | – | – | 61.5 | > 100 | > 100 | > 100 | > 100 | 49 | 64 | > 100 | > 100 | > 100 | > 100 | –
0.83 | – | – | 5-(3-(3,4-Dimethoxyphenyl)-3H-imidazo[4,5-b]pyridin-2-yl)-2-methoxyphenol [Compound 3h] | 53 | > 100 | > 100 | > 100 | 57.7 | 54.5 | – | – | – | – | – | – | – | – | – | – | – | IC50 (SaOS-2 (osteosarcoma); MTT, 72 h incubation): 59 µM; IC50 ([6]; MTT, 72 h incubation): 66.9 µM; IC50 ([7]; read-out: IC50 Lung A549, MTT): > 100 µM; IC50 [8, 9]: 80 µM; IC50 (COX-1; [10]): 18.5 µM; IC50 (Recombinant human COX-2; [11]): 15.4 ± 3.1 µM
0.42 | 36 ± 1.4 | 15.1 ± 0.9 | Fc1ccc(-n2c(-c3cccc(C(F)(F)F)c3)nc3cccnc32)cc1 [Compound 3c, 3-(4-Fluorophenyl)-2-(3-(trifluoromethyl)phenyl)-3H-imidazo[4,5-b]pyridine] | – | – | – | – | – | – | 44 | > 100 | > 100 | > 100 | > 100 | 42 | 52.5 | > 100 | > 100 | > 100 | > 100 | –
– | 15 ± 0.13 | – | COc1cccc(-c2nc3cccnc3n2-c2ccc(F)cc2)c1 [Compound 3b, 3-(4-Fluorophenyl)-2-(3-methoxyphenyl)-3H-imidazo[4,5-b]pyridine] | – | – | – | – | – | – | 69 | > 100 | 66.5 | > 100 | > 100 | 46 | 67 | > 100 | > 100 | > 100 | 75 | –
1.17 | 19.1 ± 0.3 | 22.4 ± 2.5 | COc1cc(-c2nc3cccnc3n2-c2ccc(Cl)cc2)cc(OC)c1OC [Compound 3g, 3-(4-Chlorophenyl)-2-(3,4,5-trimethoxyphenyl)-3H-imidazo[4,5-b]pyridine] | – | – | – | – | – | – | 56 | > 100 | 69.3 | > 100 | 83.5 | 47 | 55 | > 100 | > 100 | > 100 | 64.4 | –
0.60 | – | – | 4-(3-(4-Fluorophenyl)-3H-imidazo[4,5-b]pyridin-2-yl)-2-methoxyphenol [Compound 3d] | 72 | > 100 | > 100 | > 100 | > 100 | 57 | – | – | – | – | – | – | – | – | – | – | – | IC50 (SaOS-2 (osteosarcoma); MTT, 72 h incubation): 71.5 µM; IC50 ([6]; MTT, 72 h incubation): > 100 µM; IC50 ([7]; read-out: IC50 Lung A549, MTT): > 100 µM; IC50 [8, 9]: > 100 µM; IC50 (COX-1; [10]): 42.7 ± 2.5 µM; IC50 (Recombinant human COX-2; [11]): 25.6 ± 1 µM
